Laboratory results published in ChEMBL document CHEMBL1649064, “Antimalarial activity of novel 5-aryl-8-aminoquinoline derivatives” (J Med Chem, 2011).
In brackets after ≈: the same amount, converted by molar mass. Activity calls are given as the source filed them. The rule behind the calls is not given here.

Key:
[1] = Therapeutic index, ratio of IC50 for mouse RAW264.7 cells to IC50 for mefloquine-susceptible Plasmodium falciparum CDC Indochina 3 W2; type: cell-based; details: read-out: TI
Method in brief: (§1)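 RAW 264.7 macrophages seeded at 2.5 × 10⁴ cells/well and pre-incubated about 12 h. Exposed 24 h to 0.29-48 μg/mL of DMSO-dissolved drug, then drug removed, fresh medium added and 24 h recovery. Viability by MTT, with background, untreated and 0.6% DMSO controls. Duplicate runs, IC50 by sigmoidal variable-slope fit. Index is the macrophage IC50 over the P. falciparum IC50.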

Plasmodium berghei [2] = experiment: Prophylactic antimalarial activity against Plasmodium berghei infected Exoerythrocytic mouse model; type: functional
Method in brief: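 Mice infected with P. berghei sporozoites by intravenous inoculation. Compounds given orally once daily for 3 days at up to 320 mg/kg/day. Read-out was cure and delay of patency in groups of 4 mice.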

Plasmodium berghei [3] = experiment: Prophylactic antimalarial activity against Plasmodium berghei infected Exoerythrocytic mouse model at 320 mg/kg, po for 3 days; type: functional, organism-based; design: dose 320 mg/kg
Method in brief: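 Mice infected with P. berghei sporozoites by intravenous inoculation. Compound given orally daily for 3 days. Read-outs were cure and delay of patency.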

[4] = Half life in mouse microsomes by LC-MS/MS analysis; type: ADME, Microsome
Method in brief: (§2)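 Microsomal stability run on a robotic sample processor in 96-well format, following an internal SOP. Parent compound quantified by LC-MS/MS with fast LC gradient or isocratic methods.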

RAW264.7 = experiment: Cytotoxicity against mouse RAW264.7 cells after 24 hrs by MTT assay; type: cell-based; details: RAW264.7, 24 h
Method in brief: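 Macrophage line from ATCC, seeded at 2.5 × 10⁴ cells/well and left ~12 h. Drug stocks in DMSO, serially diluted to 0.29-48 μg/mL/well. Exposure 24 h, then drug removed and fresh medium added for a further 24 h recovery. Viability read by MTT. Controls were no-cell background, untreated cells and 0.6% DMSO. Duplicate runs, IC50 from sigmoidal variable-slope fit.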

[5] = Therapeutic index, ratio of IC50 for mouse RAW264.7 cells to IC50 for mefloquine-resistant Plasmodium falciparum CDC Sierra Leone 1 D6; type: cell-based; details: read-out: TI; method in brief: as §1
Plasmodium falciparum [6] = experiment: Antimalarial activity against mefloquine-susceptible Plasmodium falciparum CDC Indochina 3 W2 after 48 hrs by [3H]hypoxanthine uptake assay; type: functional, organism-based
Method in brief: (§3)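 Compounds dissolved in DMSO, diluted 400-fold in RPMI 1640 with 25 mM Hepes, 32 mM NaHCO₃ and 10% Albumax I, then 2-fold serial dilutions over 11 concentrations. Parasites exposed 48 h at 37 °C under 5% O₂/5% CO₂/90% N₂, then [³H]-hypoxanthine added for a further 18 h. DNA harvested onto glass filters and counted. IC50 from a nonlinear regression logistic dose-response model.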

[7] = Half life in human microsomes by LC-MS/MS analysis; type: ADME, Microsome; method in brief: as §2
Plasmodium falciparum [8] = experiment: Antimalarial activity against mefloquine-resistant Plasmodium falciparum CDC Sierra Leone 1 D6 after 48 hrs by [3H]hypoxanthine uptake assay; type: functional, organism-based; method in brief: as §3

Row | SMILES | selectivity ratio [1] | MAC (Plasmodium berghei [2]) | MTD (Plasmodium berghei [2]) | Activity (Plasmodium berghei [3]) | half-life [4] | IC50 (RAW264.7) | selectivity ratio [5] | IC50 (Plasmodium falciparum [6]) | half-life [7] | IC50 (Plasmodium falciparum [8])
1 | COc1cccc(-c2c(OC)cc(NC(C)CCCNC(=O)OC(C)(C)C)c3nc(C(F)(F)F)cc(C)c23)c1 (stereo not drawn) | > 134 | >960 mg/kg/day | >960 mg/kg/day | inactive | 0.133 h | > 80.2 µg/mL | > 267 | 0.6 µg/mL (≈ 1.1 µM) | 0.15 h | 0.3 µg/mL (≈ 0.548 µM)
2 | COc1cc(C)c2c(-c3ccc(C(F)(F)F)cc3)c(OC)cc(NC(C)CCCN)c2n1.O=C(O)CCC(=O)O (stereo not drawn) | 0.92 | >480 mg/kg/day | >480 mg/kg/day | inactive | > 1 h | 1.2 µg/mL | 0.54 | 1.3 µg/mL | > 1 h | 2.2 µg/mL
3 | COc1cc(NC(C)CCCN)c2nc(C(F)(F)F)cc(C)c2c1-c1ccccc1.O=C(O)CCC(=O)O (stereo not drawn) | 2.21 | >960 mg/kg/day | 480 mg/kg/day | inactive | > 1 h | 3.1 µg/mL | 1.11 | 1.4 µg/mL | > 1 h | 2.8 µg/mL
4 | COc1cc(NC(C)CCCNC(=O)OC(C)(C)C)c2nc(C(F)(F)F)cc(C)c2c1-c1cccc(C(F)(F)F)c1 (stereo not drawn) | > 17 | >960 mg/kg/day | >960 mg/kg/day | inactive | 0.3 h | > 48 µg/mL | > 39.7 | 2.8 µg/mL (≈ 4.78 µM) | 0.3 h | 1.1 µg/mL (≈ 1.88 µM)
5 | COc1cc(C)c2c(-c3ccc(Cl)c(Cl)c3)c(OC)cc(NC(C)CCCN)c2n1.O=C(O)CCC(=O)O (stereo not drawn) | 1.42 | >480 mg/kg/day | 120 mg/kg/day | inactive | > 1 h | 1.7 µg/mL | 0.58 | 1.2 µg/mL | > 1 h | 2.9 µg/mL
6 | COc1cc(C)c2c(Oc3cccc(C(F)(F)F)c3)c(OC)cc(NC(C)CCCN)c2n1 (stereo not drawn) [TAFENOQUINE] | 7.38 | 7.5 mg/kg/day | 120 mg/kg/day |  | > 1 h | 5.9 µg/mL (≈ 12.7 µM) | 2.2 | 0.8 µg/mL (≈ 1.73 µM) | > 1 h | 2.7 µg/mL (≈ 5.83 µM)
7 | COc1cc(NC(C)CCCN)c2nc(C(F)(F)F)cc(C)c2c1-c1ccc(C(F)(F)F)cc1.O=C(O)CCC(=O)O (stereo not drawn) | 12.6 |  |  |  | > 1 h | 10.1 µg/mL | 5.94 | 0.8 µg/mL | > 1 h | 1.7 µg/mL
8 | COc1cc(C)c2c(-c3cccc(C)c3)c(OC)cc(NC(C)CCCN)c2n1.O=C(O)CCC(=O)O (stereo not drawn) | 2.71 | 960 mg/kg/day | 960 mg/kg/day | Active | > 1 h | 1.9 µg/mL | 1.46 | 0.7 µg/mL | > 1 h | 1.3 µg/mL
9 | COc1cc(NC(C)CCCNC(=O)OC(C)(C)C)c2nc(C(F)(F)F)cc(C)c2c1-c1cccc(C)c1 (stereo not drawn) | > 59 | >960 mg/kg/day | >960 mg/kg/day | inactive | 0.183 h | > 48 µg/mL | > 240 | 0.9 µg/mL (≈ 1.69 µM) | 0.217 h | 0.2 µg/mL (≈ 0.376 µM)
10 | COc1cc(NC(C)CCCNC(=O)OC(C)(C)C)c2nc(C(F)(F)F)cc(C)c2c1-c1ccc(C(F)(F)F)cc1 (stereo not drawn) | > 34 | >960 mg/kg/day | >960 mg/kg/day | inactive | 0.267 h | > 48 µg/mL | > 36 | 1.4 µg/mL (≈ 2.39 µM) | 0.5 h | 1.3 µg/mL (≈ 2.22 µM)
11 | COc1cccc(-c2c(OC)cc(NC(C)CCCN)c3nc(OC)cc(C)c23)c1.O=C(O)CCC(=O)O (stereo not drawn) | 3.87 | >480 mg/kg/day | >480 mg/kg/day | inactive | > 1 h | 3.1 µg/mL | 1.11 | 0.8 µg/mL | > 1 h | 2.8 µg/mL
12 | COc1cc(NC(C)CCCN)c2nc(C(F)(F)F)cc(C)c2c1-c1cccc(C)c1.O=C(O)CCC(=O)O (stereo not drawn) | 2 |  |  |  | > 1 h | 1.8 µg/mL | 9 | 0.9 µg/mL | > 1 h | 0.2 µg/mL
13 | COc1cc(NC(C)CCCN)c2ncccc2c1 (stereo not drawn) [PRIMAQUINE] | 43 | 60 mg/kg/day | <120 mg/kg/day |  | 0.35 h | 38.7 µg/mL (≈ 149 µM) | 18.4 | 0.9 µg/mL (≈ 3.47 µM) | > 1 h | 2.1 µg/mL (≈ 8.1 µM)
14 | COc1cc(C)c2c(-c3cccc(C(F)(F)F)c3)c(OC)cc(NC(C)CCCN)c2n1.O=C(O)CCC(=O)O (stereo not drawn) | 1 | >480 mg/kg/day | >480 mg/kg/day | inactive | > 1 h | 1.3 µg/mL | 0.48 | 1.3 µg/mL | > 1 h | 2.7 µg/mL
15 | COc1cc(C)c2c(-c3ccccc3)c(OC)cc(NC(C)CCCN)c2n1.O=C(O)CCC(=O)O (stereo not drawn) | 1.46 |  |  |  | > 1 h | 1.9 µg/mL | 0.59 | 1.3 µg/mL | > 1 h | 3.2 µg/mL
16 | COc1cc(NC(C)CCCN)c2nc(C(F)(F)F)cc(C)c2c1-c1cccc(C(F)(F)F)c1.O=C(O)CCC(=O)O (stereo not drawn) | 3 |  |  |  | > 1 h | 1.5 µg/mL | 1.07 | 0.5 µg/mL | > 1 h | 1.4 µg/mL
17 | COc1cccc(-c2c(OC)cc(NC(C)CCCN)c3nc(C(F)(F)F)cc(C)c23)c1.O=C(O)CCC(=O)O (stereo not drawn) | 2.5 |  |  |  | > 1 h | 1.5 µg/mL | 5 | 0.6 µg/mL | > 1 h | 0.3 µg/mL
